ChEMBL document CHEMBL2331346, “Isolation and characterization of unusual hydrazides from Streptomyces sp. impact of the cultivation support and extraction procedure” (J Nat Prod, 2013)
The source made the active and inactive calls. No cut-off for these calls is given here.

Tests used:
KB = assay: Cytotoxicity against human KB cells assessed as inhibition of cell proliferation after 72 hrs by […] assay; type: functional, cell-based
Method in brief: (§1)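 Cells were grown in D-MEM with 10% fetal calf serum plus penicillin, streptomycin and fungizone, then plated in 96-well plates. After 24 h growth they were treated from 100 μM to 10 nM, with compounds in DMSO (final DMSO 1% to 3%). MTS reagent was added at 72 h and absorbance read at 490 nm versus untreated cells. IC50 came from separate duplicate experiments.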

HCT-116 = assay: Cytotoxicity against human HCT116 cells assessed as inhibition of cell proliferation after 72 hrs by […]; type: functional, cell-based; conditions: for IC50: HCT-116, 72 h; method in brief: as §1
HT-29 = assay: Cytotoxicity against human HT-29 cells assessed as inhibition of cell proliferation after 72 hrs by […]; type: functional, cell-based; method in brief: as §1
BL-21 = assay: (§2) Inhibition of His-tagged Escherichia coli DnaG primase expressed in Escherichia coli BL-21 cells assessed as inhibition of RNA synthesis complementary to ssDNA using rNTPs measured after 5 mins by microplate spectrofluorometer analysis
Micrococcus luteus = assay: Antibacterial activity against Micrococcus luteus ATCC 10240 by disk inhibition zone method; type: functional, organism-based
Method in brief: (§3)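 Disk inhibition zone method against the three strains. Reference antibiotics were gentamicin at 10 μg and chloramphenicol at 30 μg. Inhibition zones were compared with these disks.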

MCF7 = assay: Cytotoxicity against human MCF7 cells assessed as inhibition of cell proliferation after 72 hrs by […]; type: functional, cell-based; method in brief: as §1
Escherichia coli = assay: Antibacterial activity against Escherichia coli ATCC 25922 by disk inhibition zone method; type: functional, organism-based; method in brief: as §3
MDA-MB-231 = assay: Cytotoxicity against human MDA231 cells assessed as inhibition of cell proliferation after 72 hrs by […]; type: functional, cell-based; method in brief: as §1
Bacillus subtilis = assay: Antibacterial activity against Bacillus subtilis ATCC 6633 by disk inhibition zone method; type: functional, organism-based; method in brief: as §3
[1] = as §2

In the case of `CCCC/C=C/N(NC(C)=O)C(=O)CO`, the inhibition (KB) is reported as “inactive”, the inhibition (HCT-116) is reported as “inactive” and the inhibition (HT-29) is reported as “inactive”. For the same molecule, the inhibition (BL-21) was “inactive”, the Activity (Micrococcus luteus) was “inactive” and the inhibition (MCF7) was “inactive”. The Activity (Escherichia coli) was “inactive”, the inhibition (MDA-MB-231) was “inactive” and the Activity (Bacillus subtilis) was “inactive”.

With `CCCC[C@H]1ON(C(=O)CCC2=CCOC2=O)N=C(C)O[C@H]1O` (mixture of isomers) the inhibition (KB) was “inactive”, the inhibition (HCT-116) was “inactive” and the inhibition (HT-29) was “inactive”. The inhibition (BL-21) was “inactive”, the Activity (Micrococcus luteus) was “inactive” and the inhibition (MCF7) was “inactive”. For the same molecule, the Activity (Escherichia coli) was “inactive”, the inhibition (MDA-MB-231) was “inactive” and the Activity (Bacillus subtilis) was “inactive”.

`CC(=O)O[C@@]12CO[C@@H]1C[C@H](O)[C@@]1(C)C(=O)[C@H](O)C3=C(C)[C@@H](OC(=O)[C@H](O)[C@@H](NC(=O)OC(C)(C)C)c4ccccc4)C[C@@](O)([C@@H](OC(=O)c4ccccc4)[C@H]21)C3(C)C` [DOCETAXEL] gave an IC50 (KB) of 0.25 nM and an IC50 (HCT-116) of 50 nM.

Work on `CCCC/C=C\N(NC(C)=O)C(=O)C(CO)/N=[N+](\[O-])CCCCCC` (configuration not stated) [GERALCIN C] yielded an IC50 (KB) of 800 nM, an IC50 (HCT-116) of 800 nM and an IC50 [1] of 700000 nM. The inhibition (BL-21) was “Dose-dependent effect”, the Activity (Micrococcus luteus) was “inactive” and the Activity (Escherichia coli) was “inactive”. For the same molecule, the Activity (Bacillus subtilis) was “inactive”.
